# Results as given in publication PMC9465827 (ACS Medicinal Chemistry Letters, 2022).
# What was measured:
# [1] = tested on: Madin-Darby canine kidney (MDCK) cells with canine MDR1 knocked out; assay: MDCK permeability assay; format: in vitro ADME; conditions: apical to basolateral direction
# How it was run: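 MDCK cells with endogenous canine MDR1 knocked out. Transport of the test compound was measured in the apical-to-basolateral direction. Permeability was reported in 10^-6 cm/s. Data were accepted only when compound recovery was 70%-130%.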
# Kinetic solubility = format: physicochemical; conditions: PBS buffer, pH 7.4, aqueous buffer, kinetic from dmso stock
Structure (SMILES),"permeability (passive diffusion rate), level in words [1]",solubility kinetic at 24 h (Kinetic solubility)
O=C(Cn1ccnc1)Nc1ccc(C2CCCCC2)cc1 [1c],high,–
CC(=O)N1CC(C(=O)Nc2ccc(C3CCCCC3)cc2)C1 [1i],high,–
CN(Cc1cccnc1)C(=O)c1ccc(C2CCCCC2)cc1 [2c'],highly permeable,–
O=C(Nc1ccc([C@H]2[C@@H](F)[C@@H](F)C[C@@H](F)[C@H]2F)cc1)c1cn[nH]c1 [J-1b],–,136 µM
CN(Cc1cccnc1)C(=O)c1ccc([C@H]2[C@@H](F)[C@@H](F)C[C@@H](F)[C@H]2F)cc1 [J-2c'],highly permeable,–
